Pf Dd2 growth = blocks growth of Plasmodium falciparum Dd2 parasites. P. falciparum Dd2 growth, SYBR Green, 72 h; hits give low values. activity change, % at 10 µM. 94,000 compounds, 2.3% hits; in the data active = activity change below about -80%; inconclusive = no clear call, values can overlap the other calls
GASC1 inh = KDM4C (human) demethylase inhibition. 96,000 compounds, 0.15% hits. AID 720574. GST-KDM4C 2-372, H3K9me3 peptide, LANCE TR-FRET. Q9H3R0. inhibition, % at 12.5 µM;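 active = mean replicate inhibition above about 25%, with at least 55% of replicates also reaching it, limit read from the data, passing the limit was not always enough; inconclusive = only one of those two conditions met; inactive = neither condition met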
Target sequence (Q9H3R0 2-372 limits assumed): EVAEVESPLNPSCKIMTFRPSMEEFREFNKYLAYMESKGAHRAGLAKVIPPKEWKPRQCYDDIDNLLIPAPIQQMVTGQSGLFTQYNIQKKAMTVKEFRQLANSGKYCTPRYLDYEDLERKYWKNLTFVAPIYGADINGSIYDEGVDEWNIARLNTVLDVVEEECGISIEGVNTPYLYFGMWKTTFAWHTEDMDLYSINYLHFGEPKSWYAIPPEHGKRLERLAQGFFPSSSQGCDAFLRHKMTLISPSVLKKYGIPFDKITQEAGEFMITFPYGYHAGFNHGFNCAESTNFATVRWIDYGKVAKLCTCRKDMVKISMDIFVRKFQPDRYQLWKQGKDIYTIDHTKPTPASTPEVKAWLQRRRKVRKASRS
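Material: N-terminal GST-fused human GASC-1 (KDM4C) fragment, residues 2-372. Input: 10 nM enzyme. Incubation: enzyme reaction 30 min, then detection 60 min, both room temperature. Doses: one test concentration per compound. Read-out basis: inhibition from TR-FRET ratio decrease. Detection: LANCE TR-FRET, excitation 340 nm, emissions 618 and 671 nm.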
IDH1 mut inh = inhibitors of human IDH1 R132H | 70,000 compounds, 0.18% hits | AID 624101 | O75874 | inhibition, % at 10 µM | IDH1 R132H reductase, diaphorase/resazurin fluorescence, 60 min; in the data active = inhibition above about 34%; inconclusive = no clear call, values can overlap the other calls; inactive = below about 11%;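 note: 0% = DMSO and 100% = no enzyme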
Target sequence (O75874 whole entry R132H): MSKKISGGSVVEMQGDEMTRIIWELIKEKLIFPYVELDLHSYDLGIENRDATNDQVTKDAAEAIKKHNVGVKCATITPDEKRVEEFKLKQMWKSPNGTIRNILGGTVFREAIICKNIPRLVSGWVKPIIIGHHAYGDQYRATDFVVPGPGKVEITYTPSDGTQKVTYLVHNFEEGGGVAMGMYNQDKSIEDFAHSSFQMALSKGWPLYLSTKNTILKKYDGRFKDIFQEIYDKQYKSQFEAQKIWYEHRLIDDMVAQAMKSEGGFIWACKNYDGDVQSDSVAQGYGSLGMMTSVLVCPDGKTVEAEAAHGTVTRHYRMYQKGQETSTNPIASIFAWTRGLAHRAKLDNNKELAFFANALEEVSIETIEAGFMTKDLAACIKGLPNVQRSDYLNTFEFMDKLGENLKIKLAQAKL
T cruzi growth-1 = T. cruzi proliferation inhibition; T. cruzi beta-gal in NIH3T3, GalScreen luminescence, 90 h; inhibition, % at 8.34 µM; 77,000 compounds, 5.9% hits; AID 624255;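 active = mean inhibition above about 93%, with at least 55% of replicates each passing it, limit read from the data, passing the limit was not always enough; inconclusive = only one of those two conditions holds; inactive = neither condition holds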
T cruzi growth-2 = inhibitors of T. cruzi proliferation | shares compounds with T cruzi growth-1 | T. cruzi beta-gal in NIH3T3, GalScreen luminescence, 90 h | inhibition, % at 8.35 µM | 5,600 compounds, 72% hits | AID 651739;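 active = mean replicate inhibition above about 95% and at least 55% of replicates individually reaching it, limit read from the data; inconclusive = only one of the two criteria is met; inactive = neither criterion is met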
T cruzi growth-3 = Trypanosoma cruzi proliferation inhibition; inhibition, % at 2.09 µM; 5,600 compounds, 21% hits; shares compounds with T cruzi growth-1; T. cruzi beta-gal in NIH3T3, GalScreen luminescence, 90 h;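 active = mean inhibition above about 95%, with at least 55% of replicates also reaching it, limit read from the data; inconclusive = meets just one of the two conditions; inactive = meets neither condition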;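 note: plate controls were neutral control median for no effect and positive control median for full effect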
3T3 cytotox = NIH/3T3 (mouse) viability loss; shares compounds with T cruzi growth-1; NIH/3T3 viability, CellTiter-Glo ATP luminescence, 90 h; cytotoxicity (signal decrease), % at 8.35 µM; 5,600 compounds, 14% hits; AID 651742;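 active = mean signal decrease across replicates above about 35% based on untreated-well scatter, with enough replicates individually passing, limit read from the data; inconclusive = no rule stated though some were filed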;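 note: 0% = median of neutral control wells and 100% = median of positive control wells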
NIH3T3 tox 2 = cytotoxicity in mouse NIH/3T3 fibroblasts. shares compounds with T cruzi growth-1. NIH/3T3 viability, CellTiter-Glo ATP luminescence, 90 h. inhibition, % at 24.9 µM. 5,600 compounds, 56% hits. AID 651744;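 active = mean loss of cell viability signal at or above a set limit, and enough replicates individually reaching it; inconclusive = meets only the mean limit or only the replicate share; inactive = meets neither condition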;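 note: 0% = median of neutral control wells and 100% = median of positive control wells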
* marks the source's active call; other numbers are inactive results; ? = inconclusive; nt = no result shown. Compounds with a hit are over-represented: about 5.8% of the library has one in this group of screens.

SMILES | Pf Dd2 growth | GASC1 inh | IDH1 mut inh | T cruzi growth-1 | T cruzi growth-2 | T cruzi growth-3 | 3T3 cytotox | NIH3T3 tox 2
CO[C@H]1CN(C)C(=O)c2cc(NC(=O)c3ccccc3F)ccc2OC[C@H](C)N(C(=O)c2ccccc2F)C[C@@H]1C | -9.2 | -0.1 | 0.1 | 12.8 | nt | nt | nt | nt
COc1ccccc1S(=O)(=O)N1CC[C@@H]2[C@@H](CO)Nc3ccc(-c4ccccc4F)cc3[C@@H]21 | 1.6 | -2.2 | nt | ? | 103.6* | 86.4 | 24.4 | 41.0*
C[C@@H]1CCCCO[C@H](CN(C)S(=O)(=O)c2cccs2)[C@H](C)CN([C@@H](C)CO)C(=O)c2cc(NC(=O)Nc3ccccc3)ccc2O1 | nt | -1.8 | nt | 98.9* | 101.2* | 28.8 | 1.0 | 29.5*
Cc1ccc(N(C(C)C(=O)Nc2cccc(C)c2C)S(C)(=O)=O)cc1 (configuration not stated) | nt | nt | -0.2 | nt | nt | nt | nt | nt
O=C(Nc1ccc(I)cc1C(=O)NCCN1CCOCC1)c1cccnc1 | nt | nt | 0.5 | nt | nt | nt | nt | nt
C[C@H](CO)N1C[C@H](C)[C@H](CN(C)Cc2ccc(C(F)(F)F)cc2)Oc2c(NC(=O)Nc3ccccc3)cccc2C1=O | -3.8 | 1.5 | 2.1 | 13.8 | nt | nt | nt | nt
COc1ccccc1CNC(=O)C[C@H]1C[C@H]2c3cc(NC(=O)CC4CC4)ccc3O[C@H]2[C@H](CO)O1 | -18.4 | -0.4 | -0.1 | -15.9 | nt | nt | nt | nt
C[C@@H]1CN([C@H](C)CO)C(=O)c2cc(NC(=O)Nc3ccc4c(c3)OCO4)ccc2O[C@@H]1CN(C)Cc1ccc(C(=O)Nc2ccccc2N)cc1 | -78.1 | -0.5 | nt | 63.5 | nt | nt | nt | nt
C[C@@H]1CN([C@@H](C)CO)C(=O)c2cc(NS(=O)(=O)c3cccs3)ccc2O[C@H]1CN(C)Cc1ccc(C(=O)Nc2ccccc2N)cc1 | -57.4 | 0.2 | 0.3 | 107.9* | 96.6* | 62.7 | 4.0 | 5.2
CC1(C)CC(=O)C2=C(C1)c1c(ccc3ncccc13)NC2C1CC=CCC1 (configuration not stated) | nt | nt | -1.5 | nt | nt | nt | nt | nt
C[C@@H]1CN([C@H](C)CO)C(=O)c2cc(NS(C)(=O)=O)ccc2O[C@@H](C)CCCCO[C@@H]1CN(C)C(=O)CCCN(C)C | 23.1 | 0.8 | nt | 99.5* | 54.4 | -0.2 | 17.7 | -1.6
CC(C(=O)Nc1ccccc1Cl)N(c1ccc(Cl)cc1)S(C)(=O)=O (configuration not stated) | nt | nt | -0.5 | nt | nt | nt | nt | nt
C[C@@H]1CN([C@H](C)CO)C(=O)Cc2cc(NS(=O)(=O)c3ccc(Cl)cc3)ccc2O[C@H]1CN(C)Cc1ccc2c(c1)OCO2 | 8.0 | 0.1 | 0.7 | 113.2* | 107.7* | 86.5 | 14.0 | 2.8
COc1ccccc1CNC(=O)C[C@@H]1CC[C@@H](NC(C)=O)[C@H](CO)O1 | -14.7 | -1.4 | -0.3 | ? | 3.5 | -23.8 | -14.8 | 3.3
Cc1cccc(-c2ccc([C@@H]3[C@@H](CO)N4CCCCN(C(=O)c5ccncc5)C[C@@H]34)cc2)c1 | 12.6 | -0.8 | nt | 57.9 | nt | nt | nt | nt
COc1cccc(-c2ccc([C@@H]3[C@@H](CO)N4CCCCN(CC5CCOCC5)C[C@@H]34)cc2)c1 | -9.8 | nt | nt | 98.4* | 99.1* | 39.3 | 17.6 | 54.3*
CCCN(C)C[C@@H]1Oc2cc(C#CC(C)C)ccc2S(=O)(=O)N([C@@H](C)CO)C[C@H]1C | -47.8 | 0.5 | -0.7 | 102.0* | 111.0* | 90.9 | 9.7 | 104.5*
CC(C)(C)[S@](=O)N1Cc2cc(C(=O)NC3CCC3)nc(-c3cccc(Br)c3)c2[C@@H]1CCO | -85.4* | -2.0 | nt | nt | nt | nt | nt | nt
CC(=O)O[C@@H]1C[C@@H](C)[C@](O)(CCc2ccoc2)[C@]23CCC[C@](C)(C(=O)OC2)C13 (some centres not stated) | nt | nt | -0.1 | nt | nt | nt | nt | nt
C[C@@H]1CCCCO[C@@H](CN(C)C(=O)Nc2ccc(C(F)(F)F)cc2)[C@@H](C)CN([C@H](C)CO)C(=O)c2cc(NC(=O)Cc3ccccc3)ccc2O1 | -4.5 | -2.1 | nt | ? | 108.1* | 34.6 | 6.4 | 19.3
COc1cccc(NC(=O)CSc2ncnc3scc(-c4ccc(C)cc4)c23)c1 | nt | nt | 0.0 | nt | nt | nt | nt | nt
C[C@H]1CN([C@@H](C)CO)C(=O)Cc2cc(NC(=O)CCCCCC(=O)Nc3ccccc3N)ccc2O[C@H]1CN(C)S(=O)(=O)c1ccc(Cl)cc1 | -93.7* | 0.4 | nt | 59.0 | nt | nt | nt | nt
Cc1ccc(NC(=O)Cn2nc(-c3ccc(C)c(S(=O)(=O)N(C)C)c3)c3ccccc3c2=O)cc1 | nt | nt | 0.2 | nt | nt | nt | nt | nt
C[C@H](CO)N1C[C@H](C)[C@H](CN(C)C(=O)C2CCC2)Oc2cc(-c3ccncc3)ccc2S1(=O)=O | -30.2 | 3.2 | nt | 84.5 | nt | nt | nt | nt
CC1(C)Cc2c(sc3nc(SCC(=O)c4ccc(Cl)cc4)nc(N)c23)CS1 | nt | nt | -0.2 | nt | nt | nt | nt | nt
SMILES | Pf Dd2 growth | GASC1 inh | IDH1 mut inh | T cruzi growth-1 | T cruzi growth-2 | T cruzi growth-3 | 3T3 cytotox | NIH3T3 tox 2
COc1cccc(NC(=O)N(C)C[C@H]2Oc3cc(C#Cc4ccncc4)ccc3S(=O)(=O)N([C@H](C)CO)C[C@H]2C)c1 | -46.7 | -1.8 | 0.4 | 56.3 | nt | nt | nt | nt
C[C@H]1CCCCO[C@H](CN(C)Cc2ccc3c(c2)OCO3)[C@@H](C)CN([C@@H](C)CO)C(=O)c2cc(NC(=O)Nc3ccc(F)cc3)ccc2O1 | -75.0 | 0.0 | 2.0 | 109.4* | 101.9* | 98.9* | 28.1 | 104.3*
C[C@H](CO)N1C[C@H](C)[C@@H](CN(C)C(=O)Nc2ccc(C(F)(F)F)cc2)OCCCC[C@H](C)Oc2ccc(NC(=O)c3ccccc3)cc2C1=O | -50.8 | -0.5 | nt | 101.1* | 109.9* | 113.3* | 36.3* | 52.4*
O=S(=O)(c1cccs1)N1CCCCN2[C@H](CO)[C@H](c3ccc(-c4ccccc4)cc3)[C@@H]2C1 | 46.3 | -2.2 | nt | ? | 107.0* | 81.1 | 15.5 | 2.0
Cc1cccc(C)c1OCC(=O)Nc1cccnc1 | nt | nt | 0.0 | nt | nt | nt | nt | nt
C[C@@H]1CCCCO[C@H](CN(C)S(=O)(=O)c2ccc(Cl)cc2)[C@H](C)CN([C@H](C)CO)C(=O)c2cc(NC(=O)CCC(F)(F)F)ccc2O1 | -42.2 | 0.0 | nt | 98.6* | 106.3* | 33.6 | 14.2 | 29.6*
OC[C@H]1[C@H](c2ccc(C#Cc3ccccc3F)cc2)[C@@H]2CN(CC3CCOCC3)CCCCN12 | -69.2 | 0.1 | nt | ? | 106.1* | 34.8 | 41.1* | 105.6*
C[C@@H]1CN([C@@H](C)CO)S(=O)(=O)c2ccc(-c3ccncc3)cc2O[C@@H]1CN(C)C(=O)c1ccc2c(c1)OCO2 | 6.9 | -1.4 | -0.1 | 42.5 | nt | nt | nt | nt
CN(C)C(=O)c1cccc(-c2ccc([C@@H]3[C@@H](CO)N(C(=O)C4CCC4)[C@H]3C#N)cc2)c1 | -5.0 | -2.2 | nt | 100.8* | -25.1 | 3.9 | -15.4 | 0.6
O=C(C[C@@H]1C[C@@H]2c3cc(NS(=O)(=O)c4ccc(F)cc4)ccc3O[C@@H]2[C@@H](CO)O1)NCc1ccc(-c2ccccc2)cc1 | -27.1 | nt | 2.1 | 102.1* | 87.9 | 91.7 | 39.1* | 45.1*
COc1c(CO)c(O)cc2c1C(=O)c1ccccc1C2=O | nt | nt | -0.5 | nt | nt | nt | nt | nt
CN(C)CC(=O)N1CCCCN2[C@H](C1)[C@H](c1ccc(-c3cccnc3)cc1)[C@@H]2CO | -57.2 | -0.4 | nt | 108.1* | 96.7* | 1.7 | 2.1 | -0.4

Screens as filed in PubChem.
